Activity calls are given as the source filed them. The rule behind the calls is not given here.
Legend:
[1] = system: PC-3; assay: Antiandrogenic activity in human PC3 cells expressing androgen receptor T877A mutant assessed as inhibition of DHT-induced ARE-dependent transactivation at 1 uM after 24 hrs by luciferase reporter gene assay; type: cell-based
How it was run: (§1)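 PC-3 cells, which lack endogenous AR, transiently transfected with plasmids expressing human AR (WT, T877A, W741C or H874Y) plus an ARE-driven MMTV-luc reporter. Cells were treated with or without 0.1 nM DHT. Firefly luciferase was standardized to a Renilla control and normalized to the 0.1 nM DHT signal. Mean ± sd.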

[2] = system: PC-3; assay: Suppression of DHT-stimulated growth of human PC3 cells after 72 hrs with increasing concentration of DHT; type: functional, cell-based
[3] = system: LNCaP; assay: Suppression of DHT-stimulated growth of human LNCAP cells after 72 hrs with increasing concentration of DHT; type: functional, cell-based
[4] = target: T1, Progesterone receptor (Homo sapiens) (UniProt P06401); assay: Agonist activity at human PR B-form expressed in human PC3 cells assessed as receptor transactivation at 1 uM after 24 hrs by luciferase reporter gene assay; type: functional, cell-based; conditions: PC-3
T1 sequence (whole entry): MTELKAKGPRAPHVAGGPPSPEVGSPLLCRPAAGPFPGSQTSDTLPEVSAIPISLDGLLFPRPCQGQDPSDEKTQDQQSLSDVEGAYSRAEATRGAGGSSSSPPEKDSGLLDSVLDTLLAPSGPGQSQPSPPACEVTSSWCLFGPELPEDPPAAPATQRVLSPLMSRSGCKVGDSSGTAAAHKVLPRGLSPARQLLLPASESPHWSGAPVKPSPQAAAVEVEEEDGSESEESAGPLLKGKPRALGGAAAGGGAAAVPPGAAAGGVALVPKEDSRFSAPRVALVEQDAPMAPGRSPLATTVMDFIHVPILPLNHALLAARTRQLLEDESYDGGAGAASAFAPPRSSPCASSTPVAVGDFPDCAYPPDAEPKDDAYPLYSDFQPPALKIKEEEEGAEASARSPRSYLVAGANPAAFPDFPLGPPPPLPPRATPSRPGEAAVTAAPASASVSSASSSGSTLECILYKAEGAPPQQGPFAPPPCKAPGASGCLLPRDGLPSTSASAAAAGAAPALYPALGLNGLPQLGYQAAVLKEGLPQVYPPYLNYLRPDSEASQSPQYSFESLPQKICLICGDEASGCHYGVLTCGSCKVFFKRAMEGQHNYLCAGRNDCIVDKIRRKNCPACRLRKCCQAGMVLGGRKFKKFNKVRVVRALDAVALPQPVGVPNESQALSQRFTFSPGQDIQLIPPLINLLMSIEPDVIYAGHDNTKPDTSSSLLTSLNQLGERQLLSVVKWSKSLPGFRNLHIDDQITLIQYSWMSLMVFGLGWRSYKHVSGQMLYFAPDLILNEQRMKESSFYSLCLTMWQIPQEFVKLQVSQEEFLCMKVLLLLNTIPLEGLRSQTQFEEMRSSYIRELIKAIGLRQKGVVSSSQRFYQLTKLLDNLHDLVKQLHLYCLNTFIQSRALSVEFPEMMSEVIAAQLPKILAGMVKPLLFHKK
How it was run: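 PC-3 cells carrying a luciferase reporter for transactivation by the human PR B form. Antagonist mode used 10 nM R5020 as the agonist. Agonist mode ran in the absence of R5020. Luciferase read-out.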

[5] = target: T2, Androgen receptor (Homo sapiens) (UniProt P10275); assay: Activity in human PC3 cells expressing wild-type androgen receptor assessed as ARE-dependent transactivation at 0.1 uM after 24 hrs by luciferase reporter gene assay in absence of DHT; type: cell-based; conditions: PC-3; how it was run: as §1
T2 sequence (whole entry): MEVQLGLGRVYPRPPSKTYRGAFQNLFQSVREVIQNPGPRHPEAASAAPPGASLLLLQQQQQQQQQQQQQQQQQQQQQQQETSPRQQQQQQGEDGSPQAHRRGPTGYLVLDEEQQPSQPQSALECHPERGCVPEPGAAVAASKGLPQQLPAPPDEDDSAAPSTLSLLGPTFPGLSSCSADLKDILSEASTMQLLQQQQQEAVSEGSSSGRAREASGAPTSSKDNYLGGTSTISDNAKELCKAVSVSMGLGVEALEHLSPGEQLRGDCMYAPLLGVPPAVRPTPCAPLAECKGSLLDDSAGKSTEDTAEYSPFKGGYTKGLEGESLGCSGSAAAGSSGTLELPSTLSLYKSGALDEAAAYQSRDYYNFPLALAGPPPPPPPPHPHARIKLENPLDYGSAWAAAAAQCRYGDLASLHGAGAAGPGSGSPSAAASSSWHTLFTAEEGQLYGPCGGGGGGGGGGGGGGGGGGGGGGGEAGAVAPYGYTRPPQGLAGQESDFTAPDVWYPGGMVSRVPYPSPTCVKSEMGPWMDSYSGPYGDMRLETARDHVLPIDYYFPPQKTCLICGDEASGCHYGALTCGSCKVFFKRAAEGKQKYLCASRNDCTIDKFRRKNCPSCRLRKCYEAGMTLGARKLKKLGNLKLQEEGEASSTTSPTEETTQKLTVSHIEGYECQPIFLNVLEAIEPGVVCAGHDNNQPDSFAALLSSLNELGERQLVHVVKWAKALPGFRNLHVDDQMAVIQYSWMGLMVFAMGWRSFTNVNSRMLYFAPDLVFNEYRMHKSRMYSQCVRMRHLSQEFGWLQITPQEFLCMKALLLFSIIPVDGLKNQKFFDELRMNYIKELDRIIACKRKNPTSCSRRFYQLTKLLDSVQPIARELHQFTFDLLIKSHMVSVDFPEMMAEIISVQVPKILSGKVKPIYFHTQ

[6] = system: PC-3; assay: Antiandrogenic activity in human PC3 cells expressing androgen receptor W741C mutant assessed as inhibition of DHT-induced ARE-dependent transactivation at 1 uM after 24 hrs by luciferase reporter gene assay; type: cell-based; how it was run: as §1
[7] = system: LNCaP; assay: Suppression of DHT-stimulated growth of human LNCAP cells after 72 hrs; type: functional, cell-based
[8] = target: T2, Androgen receptor (Homo sapiens); assay: Activity in human PC3 cells expressing wild-type androgen receptor assessed as ARE-dependent transactivation at 1 uM after 24 hrs by luciferase reporter gene assay in absence of DHT; type: cell-based; conditions: PC-3; how it was run: as §1

Activity [4]: inactive | Activity [5]: inactive | Activity [8]: inactive
Compound: COc1cc(/C=C(\C(=O)/C=C/C2=C(C)CCCC2(C)C)C(=O)/C=C/c2ccc(O)c(OC)c2)ccc1O
Activity [1]: Active | Activity [2]: Active | Activity [3]: inactive | Activity [6]: Active | Activity [7]: Dose-dependent effect

Reference: ChEMBL document CHEMBL1153534, “Design and synthesis of androgen receptor antagonists with bulky side chains for overcoming antiandrogen resistance” (J Med Chem, 2009)
